ChEMBL document CHEMBL1144989, “Synthesis and biological evaluation of resveratrol and analogues as apoptosis-inducing agents” (J Med Chem, 2003)

Key:
HL-60 [1] = assay: In vitro concentration required to induce apoptosis in HL60 cells; type: functional, cell-based, Homo sapiens
In short: (§1)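 Apoptosis scored morphologically after acridine orange/ethidium bromide labeling. 2 × 10^5 cells were pelleted at 300g, resuspended in dye mix and examined under a fluorescence microscope with a 100× oil objective. Percentages were confirmed by annexin V/PI and by the PI sub-G0-G1 hypodiploid peak after 48 h culture. Compounds were diluted in medium from DMSO or PBS, DMSO ≤0.1%.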

HL-60 [2] = assay: In vitro inhibitory concentration against proliferation of HL60 cells; type: functional, cell-based, Homo sapiens
In short: (§2)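 Cells were cultured at 37 °C in 5% CO2. 2 × 10^5 cells in 1 mL complete medium were treated with a range of drug concentrations for 48 h. Viable cells were counted on a hemocytometer after trypan blue staining and expressed as percent of control proliferation. Compounds were diluted in medium from DMSO or PBS stocks, final DMSO ≤0.1%, protected from light.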

HL-60 [3] = assay: (§3) In vitro inhibitory concentration against proliferation of HL60R cells; type: functional, cell-based; details: Homo sapiens
In short: (§4)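 HL60R cells, 2 × 10^5 per well in 1 mL complete medium at 37 °C with 5% CO2, treated with a range of drug concentrations for 48 h. Compounds were dissolved in DMSO or PBS, with final DMSO ≤0.1%. Viable cells were counted by trypan blue exclusion on a hemocytometer and expressed as percent of control proliferation to derive the IC50.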

HL-60 [4] = assay: (§5) In vitro concentration required to induce apoptosis in HL60R cells; type: functional, cell-based; details: Homo sapiens
In short: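 HL60R cells in 5% CO2 at 37 °C, treated with a range of drug concentrations for 48 h. Cells were labelled with acridine orange/ethidium bromide and scored under fluorescence microscopy (100× oil) as live, apoptotic or necrotic. The AC50 is derived from the percentage of apoptotic cells. Annexin V/PI staining and PI sub-G0-G1 flow cytometry served as confirmation. DMSO ≤0.1%.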

HL-60 [5] = assay: (§6) In vitro inhibitory concentration against proliferation of HL60R cells along with 5 (uM) verapamil; type: functional, cell-based; details: Homo sapiens
In short: as §4, with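 “given verapamil together” for “treated”, “h.” for “h. Compounds were dissolved in DMSO or PBS, with final DMSO ≤0.1%.”, “IC50. Final DMSO ≤0.1%.” for “IC50.”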

HL-60 [6] = assay: as §3; type: functional, cell-based; details: Homo sapiens; in short: as §2; remark: listed apart in the source
HL-60 [7] = assay: as §6; type: functional, cell-based; details: Homo sapiens; in short: as §2; remark: listed apart in the source
HL-60 [8] = assay: as §5; type: functional, cell-based; details: Homo sapiens; in short: as §1; remark: listed apart in the source
HL-60 [9] = assay: In vitro concentration required to inhibit cell proliferation in HL60R cells; details: Homo sapiens

| Compound | AC50 (HL-60 [1]; Homo sapiens, HL-60) | IC50 (HL-60 [2]; Homo sapiens, HL-60) | also measured |
| --- | --- | --- | --- |
| COc1ccc(/C=C/c2cc(O)cc(O)c2)cc1N | > 200 µM | 80 µM | – |
| COc1cc(/C=C/c2ccc(O)c(O)c2)cc(OC)c1 | 1 µM | 0.8 µM | – |
| COc1cc(/C=C\c2ccc(O)cc2)cc(OC)c1 | 5 µM | 2 µM | – |
| COc1cc(/C=C/c2ccc(O[Si](C)(C)C(C)(C)C)cc2)cc(OC)c1 | > 200 µM | 48 µM | – |
| COc1cc(/C=C\c2ccc(OC)c(O)c2)cc(OC)c1 | 0.04 µM | – | IC50 (HL-60 [3]): 25 nM; AC50 (HL-60 [4]): 30 nM; IC50 (HL-60 [5]): 20 nM |
| Oc1ccc(/C=C/c2cc(O)cc(O)c2)cc1 [RESVERATROL] | 50 µM | 5 µM | – |
| COc1cccc2c1C(=O)c1c(O)c3c(c(O)c1C2=O)C[C@@](O)(C(C)=O)C[C@@H]3O[C@H]1C[C@H](N)[C@H](O)[C@H](C)O1 [DAUNORUBICIN] | 0.04 µM | 0.005 µM | IC50 (HL-60 [6]): 1500 nM; IC50 (HL-60 [7]): 40 nM; AC50 (HL-60 [8]): 10 µM |
| COc1cc(/C=C/c2ccc(OC)c(O)c2)cc(OC)c1 | 0.9 µM | 0.7 µM | – |
| COc1cc(/C=C\c2ccc(OC)c(N)c2)cc(OC)c1 | 0.04 µM | – | IC50 (HL-60 [6]): 35 nM; IC50 (HL-60 [7]): 32 nM; AC50 (HL-60 [8]): 0.05 µM |
| COc1cc(/C=C\c2ccc(O)c(O)c2)cc(OC)c1 | 0.1 µM | 0.05 µM | – |
| COc1ccc(/C=C\c2cc(O)cc(O)c2)cc1N | 68 µM | 40 µM | – |
| COc1ccc(/C=C/c2cc(O)cc(O)c2)cc1O | > 200 µM | 48 µM | – |
| COc1cc(/C=C\c2ccc(O[Si](C)(C)C(C)(C)C)cc2)cc(OC)c1 | > 200 µM | 50 µM | – |
| COc1cc(/C=C/c2ccc(O)cc2)cc(OC)c1 [PTEROSTILBENE] | 70 µM | 35 µM | – |
| COc1ccc(/C=C\c2cc(O)cc(O)c2)cc1O | 70 µM | 40 µM | – |
| O=c1[nH]cc(F)c(=O)[nH]1 [FLUOROURACIL] | 6.5 µM | 1.5 µM | – |
| COc1cc(/C=C/c2ccc(O)c(OC)c2)cc(OC)c1 | 40 µM | 25 µM | – |
| Nc1ccn([C@@H]2O[C@H](CO)[C@@H](O)[C@@H]2O)c(=O)n1 [CYTARABINE] | 0.15 µM | 0.08 µM | AC50 (HL-60 [8]): 8 µM; IC50 (HL-60 [9]): 350 nM |
| COc1cc(/C=C\c2ccc(O)c(OC)c2)cc(OC)c1 | 38 µM | 20 µM | – |
| CISPLATIN | – | – | AC50 (HL-60 [1]; hl-60): 1.2 µM; IC50 (HL-60 [2]; hl-60): 0.6 µM |
| Oc1ccc(/C=C\c2cc(O)cc(O)c2)cc1 [CIS-RESVERATROL] | > 200 µM | 42 µM | – |
| COc1cc([C@@H]2c3cc4c(cc3[C@@H](O[C@@H]3O[C@@H]5CO[C@@H](C)O[C@H]5[C@H](O)[C@H]3O)[C@H]3COC(=O)[C@H]23)OCO4)cc(OC)c1O [ETOPOSIDE] | 0.45 µM | 0.123 µM | IC50 (HL-60 [6]): 6500 nM; IC50 (HL-60 [7]): 500 nM; AC50 (HL-60 [8]): 15 µM |
| COc1cc(/C=C/c2ccc(OC)c(N)c2)cc(OC)c1 | 8 µM | 4 µM | – |
